# In ChEMBL document CHEMBL1156197, “Design, synthesis and evaluation of novel 2-thiophen-5-yl-3H-quinazolin-4-one analogues as inhibitors of transcription factors NF-kappaB and AP-1 mediated transcriptional activation: Their possible utilization as anti-inflammatory and anti-cancer agents” (Bioorg Med Chem, 2010):
# Calls of active or inactive are those of the source. The calls are words filed in the database; no cut-off is given here.
# Assays:
# [1] = system: HEK293; assay: Inhibition of NF-kappaB expressed in HEK293 cells assessed as inhibition of TNF-alpha-stimulated transcriptional activation at 10 uM treated 24 hrs before TNFalpha challenge measured after 20 to 24 hrs by luciferase reporter gene assay; assay type: cell-based
# Summary of the method: (§1)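 Compounds in 0.1% DMSO (10 µM–1 nM) were added to replicate wells for 24 h. Cells were then stimulated with TNF-α for 20–24 h and read with Bright-Glo luciferase. Mean RLU was normalized to the maximal control; IC50 came from a six-point dose response.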
# [2] = biological target: Transcription factor Jun (Homo sapiens) (UniProt P05412); assay: Inhibition of AP-1 expressed in HEK293 cells assessed as PMA-stimulated transcriptional activation at 10 uM treated 24 hrs before PMA challenge measured after 20 to 24 hrs by luciferase reporter gene assay; assay type: cell-based
# Chain of Transcription factor Jun (Homo sapiens) (P05412 whole entry): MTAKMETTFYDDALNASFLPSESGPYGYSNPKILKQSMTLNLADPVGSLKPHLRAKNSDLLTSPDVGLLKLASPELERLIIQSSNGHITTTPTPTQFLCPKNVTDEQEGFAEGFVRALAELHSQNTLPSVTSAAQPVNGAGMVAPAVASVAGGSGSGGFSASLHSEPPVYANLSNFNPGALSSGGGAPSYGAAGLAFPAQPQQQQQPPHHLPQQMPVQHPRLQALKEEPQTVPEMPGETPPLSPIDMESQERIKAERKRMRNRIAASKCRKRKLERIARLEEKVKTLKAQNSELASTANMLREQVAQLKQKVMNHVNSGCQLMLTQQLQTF
# Summary of the method: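 HEK-293 cells stably carrying a minimal-promoter luciferase construct with tandem AP-1 elements (TGACTAA) were plated at 5 × 10⁴ cells/well and held 24 h at 37 °C in 5% CO₂. Compounds in 0.1% DMSO (10 µM–1 nM) were added to replicate wells for 24 h. Cells were then stimulated with PMA for 20–24 h and read with Bright-Glo luminescence. Mean RLU was normalized to the maximal control; IC50 came from a six-point dose response.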
# [3] = system: HEK293; assay: Cytotoxicity against TNF-alpha-stimulated HEK293 cells at 10 uM treated 24 hrs before TNFalpha challenge measured after 20 to 24 hrs; assay type: cell-based; conditions: human, hek293, 10 µM
# [4] = Inhibition of NF-kappaB expressed in HEK293 cells assessed as inhibition of TNF-alpha-stimulated transcriptional activation treated 24 hrs before TNFalpha challenge measured after 20 to 24 hrs by luciferase reporter gene assay; assay type: cell-based; summary of the method: as §1
# [5] = system: Rattus norvegicus; assay: Antiinflammatory activity against carrageenan-induced paw edema in Sprague-Dawley rat assessed as reduction in paw volume at 50 mg/kg, po dosed 1 hr before carrageenan challenge measured after 3 hrs by plethysmometry; assay type: functional; design: scale not given: the % may be the effect or the level left
# [6] = system: Mus musculus; assay: Inhibition of LPS-stimulated NF-kappaB activation in transgenic FVB mouse assessed as decrease in NF-kappaB activity at 50 mg/kg, po QD for 3 days before LPS challenge measured after 3 hrs by bioluminescence based luciferase reporter gene assay relative to control; assay type: functional; design: scale not given: the % may be the effect or the level left
# [7] = system: LNCaP; assay: Cytotoxicity against human LNCAP cells; assay type: functional, cell-based
# [8] = system: PC-3; assay: Cytotoxicity against human PC3 cells; assay type: functional, cell-based
# [9] = system: TCC-SUP; assay: Cytotoxicity against human TCCSUP cells; assay type: functional, cell-based
Structure (SMILES),inhibition [1],inhibition [2],Activity [3],IC50 [4],Activity [5],Activity [6],Activity [7],Activity [8],Activity [9]
O=c1c2ccccc2nc(-c2cc(-c3ccccc3)c(N3CCOCC3)s2)n1-c1ccc(Cl)cc1,0%,23%,Non-toxic,,,,,,
CC(=O)Nc1ccc(-c2cc(-c3nc4ccccc4c(=O)n3-c3cccc(C)c3)sc2N2CCOCC2)cc1,35%,13%,Non-toxic,,,,,,
CS(=O)(=O)c1ccc(-c2cc(-c3nc4ccccc4c(=O)n3-c3ccc(Cl)cc3)sc2N2CCOCC2)cc1,0%,7%,Non-toxic,,,,,,
O=c1c2ccccc2nc(-c2cc(-c3ccc(Cl)cc3)c(N3CCOCC3)s2)n1-c1ccc(Cl)cc1,0%,14%,Non-toxic,,,,,,
O=c1c2ccccc2nc(-c2cc(-c3ccncc3)c(N3CCOCC3)s2)n1-c1ccc(Cl)cc1,68%,32%,Non-toxic,11.4 µM,52%,,,,
CC(=O)c1ccc(-n2c(-c3cc(-c4ccc(S(C)(=O)=O)cc4)c(N4CCOCC4)s3)nc3ccccc3c2=O)cc1,46%,31%,Non-toxic,,,,,,
Cc1ccc(-n2c(-c3cc(-c4ccccc4)c(N4CCOCC4)s3)nc3ccccc3c2=O)cc1,0%,17%,Non-toxic,,,,,,
CC(=O)c1ccc(-n2c(-c3cc(-c4ccncc4)c(N4CCOCC4)s3)nc3ccccc3c2=O)cc1,66%,84%,Non-toxic,10 µM,81%,43%,Active,Active,Active
CSc1ccc(-c2cc(-c3nc4ccccc4c(=O)n3-c3ccccc3C)sc2N2CCOCC2)cc1,15%,13%,Non-toxic,,,,,,
COc1ccccc1-n1c(-c2cc(-c3ccc(S(C)(=O)=O)cc3)c(N3CCOCC3)s2)nc2ccccc2c1=O,55%,33%,Non-toxic,9.2 µM,63%,,,,
O=c1c2ccccc2nc(-c2cc(-c3ccc(Cl)cc3)c(N3CCOCC3)s2)n1-c1ccccc1,0%,0%,Non-toxic,,,,,,
Cc1cccc(-n2c(-c3cc(-c4ccc(Cl)cc4)c(N4CCOCC4)s3)nc3ccccc3c2=O)c1,28%,10%,Non-toxic,,,,,,
CSc1ccc(-c2cc(-c3nc4ccccc4c(=O)n3-c3ccc(C)cc3)sc2N2CCOCC2)cc1,22%,16%,Non-toxic,,,,,,
CC(=O)Nc1ccc(-c2cc(-c3nc4ccccc4c(=O)n3-c3ccc(C)cc3)sc2N2CCOCC2)cc1,4%,35%,Non-toxic,,,,,,
O=c1c2ccccc2nc(-c2cc(-c3ccccc3)c(N3CCOCC3)s2)n1-c1ccccc1,0%,11%,Non-toxic,,,,,,
O=c1c2ccccc2nc(-c2cc(-c3ccncc3)c(N3CCOCC3)s2)n1-c1ccccc1Cl,80%,35%,Non-toxic,10.3 µM,43%,,,,
Cc1ccccc1-n1c(-c2cc(-c3ccc(S(C)(=O)=O)cc3)c(N3CCOCC3)s2)nc2ccccc2c1=O,51%,52%,Non-toxic,,,,,,
Cc1ccc(-n2c(-c3cc(-c4ccc(Cl)cc4)c(N4CCOCC4)s3)nc3ccccc3c2=O)cc1,15%,27%,Non-toxic,,,,,,
Cc1ccc(-n2c(-c3cc(-c4ccncc4)c(N4CCOCC4)s3)nc3ccccc3c2=O)cc1,26%,29%,Non-toxic,,,,,,

Structure (SMILES),inhibition [1],inhibition [2],Activity [3],IC50 [4],Activity [5],Activity [6],Activity [7],Activity [8],Activity [9]
Cc1ccccc1-n1c(-c2cc(-c3ccccc3)c(N3CCOCC3)s2)nc2ccccc2c1=O,23%,27%,Non-toxic,,,,,,
Cc1ccccc1-n1c(-c2cc(-c3ccncc3)c(N3CCOCC3)s2)nc2ccccc2c1=O,53%,0%,Non-toxic,7.1 µM,51%,,,,
Cc1cccc(-n2c(-c3cc(-c4ccncc4)c(N4CCOCC4)s3)nc3ccccc3c2=O)c1,42%,35%,Non-toxic,,,,,,
Cc1ccccc1-n1c(-c2cc(-c3ccc(Cl)cc3)c(N3CCOCC3)s2)nc2ccccc2c1=O,1%,32%,Non-toxic,,,,,,
Cc1cccc(-n2c(-c3cc(-c4ccc(S(C)(=O)=O)cc4)c(N4CCOCC4)s3)nc3ccccc3c2=O)c1,20%,48%,Non-toxic,,,,,,
CSc1ccc(-c2cc(-c3nc4ccccc4c(=O)n3-c3cccc(C)c3)sc2N2CCOCC2)cc1,11%,14%,Non-toxic,,,,,,
CC(=O)c1ccc(-n2c(-c3cc(-c4ccc(Cl)cc4)c(N4CCOCC4)s3)nc3ccccc3c2=O)cc1,0%,7%,Non-toxic,,,,,,
COc1ccccc1-n1c(-c2cc(-c3ccncc3)c(N3CCOCC3)s2)nc2ccccc2c1=O,55%,33%,Non-toxic,12.2 µM,42%,,,,
Cc1ccc(-n2c(-c3cc(-c4ccc(S(C)(=O)=O)cc4)c(N4CCOCC4)s3)nc3ccccc3c2=O)cc1,55%,51%,Non-toxic,,,,,,
COc1ccccc1-n1c(-c2cc(-c3ccccc3)c(N3CCOCC3)s2)nc2ccccc2c1=O,0%,0%,Non-toxic,,,,,,
CC(=O)Nc1ccc(-c2cc(-c3nc4ccccc4c(=O)n3-c3ccccc3)sc2N2CCOCC2)cc1,7%,26%,Non-toxic,,,,,,
CS(=O)(=O)c1ccc(-c2cc(-c3nc4ccccc4c(=O)n3-c3ccccc3)sc2N2CCOCC2)cc1,9%,28%,Non-toxic,,,,,,
CSc1ccc(-c2cc(-c3nc4ccccc4c(=O)n3-c3ccccc3)sc2N2CCOCC2)cc1,0%,0%,Non-toxic,,,,,,
COc1ccc(-n2c(-c3cc(-c4ccc(S(C)(=O)=O)cc4)c(N4CCOCC4)s3)nc3ccccc3c2=O)cc1,60%,10%,Non-toxic,26 µM,53%,,,,
COc1cccc(-n2c(-c3cc(-c4ccc(S(C)(=O)=O)cc4)c(N4CCOCC4)s3)nc3ccccc3c2=O)c1,20%,0%,Non-toxic,,,,,,
O=c1c2ccccc2nc(-c2cc(-c3ccncc3)c(N3CCOCC3)s2)n1-c1ccccc1,30%,38%,Non-toxic,,,,,,
CC(=O)Nc1ccc(-c2cc(-c3nc4ccccc4c(=O)n3-c3ccc(Cl)cc3)sc2N2CCOCC2)cc1,0%,17%,Non-toxic,,,,,,
CC(=O)c1ccc(-n2c(-c3cc(-c4ccccc4)c(N4CCOCC4)s3)nc3ccccc3c2=O)cc1,0%,25%,Non-toxic,,,,,,
